Screens from PubChem BioAssay.
Compounds with a hit are over-represented: about 1.8% of the library has one in this group of screens.
PHOSPHO1 inh: blocks human PHOSPHO1 phosphatase activity; 290,000 tested, 1.1% active; recombinant PHOSPHO1, absorbance phosphatase assay; inhibition, % at 13.3 µM; AID 1565; in the data active = inhibition above about 60%
Target sequence (Q8TCT1 whole entry, looked up): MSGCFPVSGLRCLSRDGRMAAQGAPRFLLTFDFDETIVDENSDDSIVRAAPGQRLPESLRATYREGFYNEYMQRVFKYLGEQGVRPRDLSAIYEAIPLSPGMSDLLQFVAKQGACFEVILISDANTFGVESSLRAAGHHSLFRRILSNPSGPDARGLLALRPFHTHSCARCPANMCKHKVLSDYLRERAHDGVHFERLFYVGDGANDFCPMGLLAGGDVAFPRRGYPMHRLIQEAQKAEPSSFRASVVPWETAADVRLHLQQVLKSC
TbMetRS inhib: blocks T. brucei methionyl-tRNA synthetase activity; inhibition, % at 11.9 µM; 360,000 tested, 0.4% active; AID 624268; purified T. brucei MetRS, ATP depletion, Kinase-Glo luminescence;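 active = inhibition above a per-plate cutoff of the control wells' mean inhibition plus 3 SD, cut at about 5.5% in these data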;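 note: 0% = DMSO wells median and 100% = median of wells with control inhibitor compound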
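assay system = parasite MetRS enzyme | timing = 15 min preincubation, 2 h reaction, all 25 °C | evaluation = percent inhibition relative to median high and low control wells | medium = HEPES buffer containing pyrophosphatase, BSA, spermine, DTT | compound = single dose, 11.9 µM final nominal, 0.9% final DMSO | detection = Kinase-Glo luminescence, ATP depletion format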
A3G deaminase: blocks human APOBEC3G single-stranded DNA deamination | Q9HC16 | recombinant A3G, ssDNA deamination FAM/TAMRA fluorescence | inhibition, % at 20 µM | 330,000 tested, 0.28% active;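 active = inhibition of at least 40% at 20 µM, with no more than 30% in the related APOBEC3A deaminase screen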;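 note: plate controls were DMSO wells with A3G for no effect and wells lacking A3G enzyme for full effect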
A3A deaminase: blocks human APOBEC3A ssDNA deamination | P31941 | recombinant A3A, FAM/TAMRA ssDNA deamination fluorescence | inhibition, % at 20 µM | 330,000 tested, 0.41% active;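 active = at least 40% inhibition at 20 µM here, with at most 30% in a related deaminase screen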;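 note: plate controls were A3A with DMSO for no effect and wells lacking A3A enzyme for full effect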
Target sequence (P31941 whole entry, looked up): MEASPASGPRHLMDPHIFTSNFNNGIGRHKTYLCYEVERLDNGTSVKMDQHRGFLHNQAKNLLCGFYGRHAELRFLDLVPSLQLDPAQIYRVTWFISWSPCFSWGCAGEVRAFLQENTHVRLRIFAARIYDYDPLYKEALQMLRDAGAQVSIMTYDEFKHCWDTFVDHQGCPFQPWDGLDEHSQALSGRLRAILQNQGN
p-CIP stab down: p/CIP protein destabilization. F442A p/CIP-EGFP cells, EGFP fluorescence, 16 h. 290,000 tested, 0.01% active. AID 1984. decrease of EGFP signal, % at 10 µM;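 active = EGFP signal decrease of at least 30% at 10 µM or well 3 SD below plate mean, unless failing retest; inactive = the rest, including hits failing retest or dose response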
* = called active by the depositor; . = no result given.

SMILES	PHOSPHO1 inh	TbMetRS inhib	A3G deaminase	A3A deaminase	p-CIP stab down
COc1ccc(CNC(=O)c2sc(=S)n(-c3ccc(OC)cc3)c2N)cc1	95.4*	0.2	6.4	0.2	-3.4
COCCCNc1nc2c(c(=O)[nH]c(=O)n2C)n1CC(O)COc1ccccc1 (stereo not given)	91.7*	-0.6	-1.0	-2.2	3.3
O=C1NC2(CCCC2)C(=O)N1CCS(=O)(=O)Oc1ccccc1	64.7*	1.5	-4.2	0.3	-3.3
COc1ccc(CNC(=O)[C@H](C)NC(=O)N2CCn3c2nc2ccccc23)cc1	69.7*	0.1	-4.3	-3.7	-1.1
CCC(C)CCN1C(N(C)C)=NC[C@@H]1C (stereo not given in full)	.	0.5	-1.9	-0.3	.
CCN(CC(=O)Nc1ccc(NC(C)=O)cc1)C(=O)/C=C/c1ccccc1	.	0.0	-9.5	-0.9	.
O=C(Nc1ccc(Br)cc1)c1cccc(S(=O)(=O)Nc2cnc3ccccc3c2)c1	5.7	64.9*	-3.3	5.9	-4.7
Cc1nc(CC(C)C)cc(C(=O)N2CCCC(CNS(=O)(=O)c3cccs3)C2)n1 (stereo not given)	19.9	-1.2	1.5	2.2	-12.4
COc1ccc(NC(=O)C2C3C=CC(C3)C2C(=O)O)cc1 (stereo not given)	24.0	-0.3	-5.2	0.4	-11.5
COc1ccc2oc(C(=O)OCC(=O)Nc3ccc(OC)c(S(N)(=O)=O)c3)c(C)c2c1	.	-0.4	-5.3	-0.7	.
COC(=O)C[C@@H]1C=C[C@H](NC(=O)Cc2ccccn2)[C@@H](CO)O1	.	-0.4	.	.	.
Cc1cc(NC(=O)CSc2nnc(-c3ccc([N+](=O)[O-])cc3)o2)no1	67.8*	-0.6	2.7	4.5	-11.4
O=C(CCc1c[nH]c2ccccc12)OCc1ccc(Br)cc1	-5.7	0.2	-4.9	-0.4	-9.7
O=C1CC(c2ccc3c(c2)OCO3)Sc2nc3ccccc3n21 (stereo not given)	96.8*	-0.5	-9.8	-5.6	6.2
CC1=NN(c2ccccc2)C(=O)C1(C)C	57.0	0.0	-2.4	-2.0	-3.3
S=C(NCCSCc1ccccc1Cl)Nc1ccccc1	-9.3	1.7	-8.6	-23.1	-2.9
Cc1nnsc1C(=O)Nc1ccc(Cl)cc1	8.7	-0.6	-1.3	-0.4	-3.3
COCCCNc1nc2c(c(=O)[nH]c(=O)n2C)n1CC(O)COc1ccccc1C (stereo not given)	4.7	-0.1	-6.8	-4.3	-7.2
CCOc1ccccc1NC(=O)C1CCCN(S(=O)(=O)c2ccc3c(c2)C(C)(C)C(=O)N3C)C1 (stereo not given)	35.7	0.5	-11.9	-2.0	-5.8
CC(C)CNC(=S)NNC(=O)c1csc2c1CCC(C)C2 (stereo not given)	83.5*	0.0	-3.1	-0.2	1.7
C=CCn1c(Cc2cccs2)nnc1SCC(=O)c1cccc(Br)c1	67.5*	0.1	-5.0	-1.1	-7.0
CCn1c(N)c(C(=O)NCc2cccnc2)sc1=S	0.1	0.2	-6.7	-1.8	13.6
CN(CC(=O)Nc1cccc(F)c1)C(=O)CCc1nc2ccccc2c(=O)[nH]1	.	0.1	-1.3	35.6	.
CCOC(=O)CC(=O)CSc1nnc2sc3ccccc3n12	63.7*	-0.9	-7.9	-5.9	-11.3
CCCS(=O)(=O)NC(=O)C1(C)CCN(C(=O)c2cncc(Br)c2)C1 (stereo not given)	.	-0.2	.	.	.
SMILES	PHOSPHO1 inh	TbMetRS inhib	A3G deaminase	A3A deaminase	p-CIP stab down
Cc1ccc(S(=O)(=O)N2CCCCC2C(=O)NCc2ccco2)cc1 (stereo not given)	22.0	-0.3	-3.5	-1.6	-1.6
CN(CCC(=O)Nc1ccc(Br)cc1)Cc1ccccc1	-16.2	24.7*	-3.2	-3.3	-5.0
COc1cc(NC(=O)c2ccc3c(=O)n(Cc4ccco4)c(=S)[nH]c3c2)cc(OC)c1OC	76.3*	0.6	-4.1	-2.1	1.9
COc1ccc(C(=O)CSc2ncn[nH]2)cc1OC	76.6*	0.2	-4.6	-3.7	8.9
S=c1nc(NCc2ccc3c(c2)OCO3)c2ccccc2[nH]1	15.0	-0.8	-8.6	-5.2	0.3
N#Cc1c(Sc2ncc(C(F)(F)F)cc2Cl)nsc1C/C=N\OCc1c(F)cccc1Cl	78.7*	-0.6	-6.1	0.6	-8.9
O=C(NCc1ccc2c(c1)OCO2)C1CC(=O)N(C2CCCC2)C1 (stereo not given)	63.9*	-1.2	-2.5	-7.0	-2.1
O=c1c2cc3c(cc2[nH]c(=S)n1Cc1ccco1)OCO3	78.3*	1.3	-8.2	-1.7	-13.6
CCCS(=O)(=O)c1c(S(=O)(=O)CCC)c2ccc(C(N)=O)cn2c1C(=O)c1ccc(OC)cc1	60.1*	-0.1	0.3	-3.4	-1.6
Cc1ccc2nc(N3C(=O)C(O)=C(C(=O)c4ccco4)C3c3cccs3)sc2c1 (stereo not given)	86.2*	-0.8	-1.9	-2.7	-11.0
COCCCn1c(-c2ccccc2Cl)n[nH]c1=S	5.4	-0.4	23.0	-1.5	1.0
Cc1ccc(-c2nnc(NCc3nc4ccccc4[nH]3)c3ccccc23)cc1S(=O)(=O)N1CCOCC1	6.6	12.0*	-4.4	1.7	-0.9
CCn1c(SCC(=O)NC(=O)Nc2ccc3c(c2)OCCO3)nnc1-c1cccs1	65.3*	-0.6	-14.4	-2.1	-7.1
Cc1ccc2c([N+](=O)[O-])c(C)ccc2n1	65.2*	0.8	-6.1	-1.2	0.5
c1ccc(COn2c(-c3ccccc3)nc3c2CCc2nonc2-3)cc1	1.8	-1.8	-4.4	-1.3	-2.8
CSc1ncccc1C(=O)Nc1ccc(OC(F)(F)F)cc1	1.8	-1.3	1.0	3.4	-1.3
CCC(C)[C@H](N)c1nnc(SCC(=O)c2ccc(Cl)cc2)o1 (stereo not given in full)	78.7*	-0.1	-6.1	-2.8	-6.9
CCCC[C@@H]1C=C(C(=O)O)[C@H](c2ccc3c(c2)OCO3)N1S(=O)(=O)c1ccc(C)cc1	.	-0.8	-6.2	-3.4	.
Cc1ccc(/C=N/n2c(COc3ccccc3)n[nH]c2=S)cc1	9.3	-0.1	-5.2	-4.1	7.9
CCn1c(COc2ccc(C(C)C)cc2)nnc1SCC(=O)Nc1nccs1	96.9*	-1.3	-2.4	-1.7	-24.0
O=C(CCl)N(c1ccccc1)C1CCS(=O)(=O)C1 (stereo not given)	-5.2	-0.3	-4.4	0.7	5.8
CCOC(=O)c1c(C)nc(C)c(C(=O)OCC)c1-c1cccc(N)c1	60.0*	-0.8	14.2	4.6	-2.0
O=c1c2ccccc2nc(N/N=C/c2ccc(O)cc2)n1O	87.5*	-0.7	-5.1	-6.3	-2.2
CCc1nnc(NC(=O)CSc2ccc(-c3nc4ccccc4[nH]3)cn2)s1	35.4	9.9*	-7.0	0.0	-11.5
O=C(Nc1ccc(F)cc1F)NC1CCCCCCC1	61.0*	-0.2	-6.6	-3.9	-4.3
CCN(C(=O)COC(=O)c1cc2c(s1)CCC(C)C2)c1c(N)n(Cc2ccccc2)c(=O)[nH]c1=O (stereo not given)	.	0.1	.	.	.
Clc1cccc(CNc2ccn3nc(-c4cccc(OCc5ccccc5)c4)cc3n2)c1	.	-0.1	.	.	.
C=CCOC(=O)C(C(=O)Cc1ccccc1)c1ccccc1 (stereo not given)	.	-0.1	.	.	.
